# Assay results as given in paper PMC7286531 (Organic & biomolecular chemistry, 2020).
# Tests used:
# [1] = tested on: STAT3 phosphorylated on tyrosine 705 (pSTAT3); test: G-CSF-induced intracellular STAT3 phosphorylation assay in AML cell lines; type: cell-based, human; conditions: Kasumi-1 / Kasumi cells
# Procedure, shortened: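 Kasumi-1 human AML cells (also other AML lines) were exposed to a concentration series of test compound and stimulated with G-CSF to induce STAT3 phosphorylation. Cells were then lysed, and STAT3 phosphorylated on Tyr705 was quantified with a fluorescent anti-pSTAT3 antibody. IC50 was taken from the concentration series; mean ±SD, n = 3.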
# [2] = Stability in aqueous buffer under air; type: physicochemical; conditions: C188–9: within 4 hours
smiles,measurement,setting,value
COc1ccc(S(=O)(=O)Nc2cc(-c3c(O)ccc4ccccc34)c(O)c3ccccc23)cc1 [C188–9],"inhibition of G-CSF-induced STAT3 phosphorylation, result in words",[1],exceptionally resistant
same,"stability in aqueous buffer in air, result in words",[2],Significant decomposition
